Laboratory results as given in ChEMBL document CHEMBL1138117, “Hybrid antibacterials. DNA polymerase-topoisomerase inhibitors” (J Med Chem, 2006).
Values after ≈ are worked out from the molar mass of the structure shown.

Tests used:
[1] = tested on: Enterococcus faecalis; experiment: Antibacterial activity against Enterococcus faecalis 29212; type: functional
[2] = Tmax in mice at 100 mg/kg, iv; type: ADME, organism-based; parameters: dose 100 mg/kg, route intravenous; conditions: Swiss Webster, mouse, in vivo
Summary of the method: (§1)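 Male Swiss-Webster mice (20–24 g) got a single 100 mg/kg iv tail-vein bolus at 5 mL/kg in DCP vehicle (10% N,N-dimethylacetamide, 10% Cremophor EL in PBS, pH 9.5). Blood was taken from groups of 3 at various times. Plasma was quantified by C18 HPLC with MeCN:H₂O:NEt₃:AcOH (25:74.7:0.2:0.1), 1 mL/min, detection at 282 nm, against a spiked-plasma standard curve linear over 1–40 μg/mL.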

[3] = tested on: DNA gyrase (Bacillus subtilis); experiment: Inhibition of Bacillus subtilis gyrase activity
[4] = tested on: Staphylococcus aureus; experiment: Antibacterial activity against methicillin resistant Staphylococcus aureus MRSA 1094; type: functional
[5] = target: DNA topoisomerase IV (Bacillus subtilis); experiment: Inhibition of Bacillus subtilis topoisomerase IV activity
[6] = tested on: Escherichia coli; experiment: Antibacterial activity against Escherichia coli J53; type: functional
[7] = tested on: Mus musculus; experiment: Effect on survival of mice after ip infection with Staphylococcus aureus Smith; type: functional
Summary of the method: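 Male Swiss-Webster mice (20–24 g) were given 10⁸ CFU of log-phase S. aureus Smith ip, grown in LB at 37 °C and washed in cold broth. A single iv tail-vein dose was given in DCP vehicle (10% DMA, 10% Cremophor EL in PBS, pH 9.5; 5 mL/kg) 15 min post-infection. Survival was scored at 72 h and ED50 derived.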

[8] = tested on: Enterococcus faecium; experiment: Antibacterial activity against Enterococcus faecium 19434; type: functional
[9] = tested on: Enterococcus faecium; experiment: Antibacterial activity against Vancomycin resistant Enterococcus faecium VRE 700802; type: functional
[10] = Plasma concentration after 6 hrs in mice administered with 100 mg/kg, iv; type: ADME, organism-based; parameters: dose 100 mg/kg, route intravenous; conditions: Swiss Webster, mouse; summary of the method: as §1
[11] = Cmax in mice at 100 mg/kg, iv; type: ADME, organism-based; parameters: dose 100 mg/kg, route intravenous; conditions: Swiss Webster, mouse, in vivo; summary of the method: as §1
[12] = tested on: Staphylococcus aureus; experiment: Antibacterial activity against Staphylococcus aureus smith; type: functional
[13] = tested on: Bacillus subtilis; experiment: Antibacterial activity against Bacillus subtilis BD54; type: functional
[14] = tested on: Staphylococcus aureus; experiment: Antibacterial activity against Staphylococcus aureus 25293; type: functional
[15] = target: DNA polymerase III PolC-type (Bacillus subtilis (strain 168), UniProt P13267); experiment: Binding affinity to Bacillus subtilis DNA polymerase3C
Chain of DNA polymerase III PolC-type (P13267 whole entry, the tested form may be a part): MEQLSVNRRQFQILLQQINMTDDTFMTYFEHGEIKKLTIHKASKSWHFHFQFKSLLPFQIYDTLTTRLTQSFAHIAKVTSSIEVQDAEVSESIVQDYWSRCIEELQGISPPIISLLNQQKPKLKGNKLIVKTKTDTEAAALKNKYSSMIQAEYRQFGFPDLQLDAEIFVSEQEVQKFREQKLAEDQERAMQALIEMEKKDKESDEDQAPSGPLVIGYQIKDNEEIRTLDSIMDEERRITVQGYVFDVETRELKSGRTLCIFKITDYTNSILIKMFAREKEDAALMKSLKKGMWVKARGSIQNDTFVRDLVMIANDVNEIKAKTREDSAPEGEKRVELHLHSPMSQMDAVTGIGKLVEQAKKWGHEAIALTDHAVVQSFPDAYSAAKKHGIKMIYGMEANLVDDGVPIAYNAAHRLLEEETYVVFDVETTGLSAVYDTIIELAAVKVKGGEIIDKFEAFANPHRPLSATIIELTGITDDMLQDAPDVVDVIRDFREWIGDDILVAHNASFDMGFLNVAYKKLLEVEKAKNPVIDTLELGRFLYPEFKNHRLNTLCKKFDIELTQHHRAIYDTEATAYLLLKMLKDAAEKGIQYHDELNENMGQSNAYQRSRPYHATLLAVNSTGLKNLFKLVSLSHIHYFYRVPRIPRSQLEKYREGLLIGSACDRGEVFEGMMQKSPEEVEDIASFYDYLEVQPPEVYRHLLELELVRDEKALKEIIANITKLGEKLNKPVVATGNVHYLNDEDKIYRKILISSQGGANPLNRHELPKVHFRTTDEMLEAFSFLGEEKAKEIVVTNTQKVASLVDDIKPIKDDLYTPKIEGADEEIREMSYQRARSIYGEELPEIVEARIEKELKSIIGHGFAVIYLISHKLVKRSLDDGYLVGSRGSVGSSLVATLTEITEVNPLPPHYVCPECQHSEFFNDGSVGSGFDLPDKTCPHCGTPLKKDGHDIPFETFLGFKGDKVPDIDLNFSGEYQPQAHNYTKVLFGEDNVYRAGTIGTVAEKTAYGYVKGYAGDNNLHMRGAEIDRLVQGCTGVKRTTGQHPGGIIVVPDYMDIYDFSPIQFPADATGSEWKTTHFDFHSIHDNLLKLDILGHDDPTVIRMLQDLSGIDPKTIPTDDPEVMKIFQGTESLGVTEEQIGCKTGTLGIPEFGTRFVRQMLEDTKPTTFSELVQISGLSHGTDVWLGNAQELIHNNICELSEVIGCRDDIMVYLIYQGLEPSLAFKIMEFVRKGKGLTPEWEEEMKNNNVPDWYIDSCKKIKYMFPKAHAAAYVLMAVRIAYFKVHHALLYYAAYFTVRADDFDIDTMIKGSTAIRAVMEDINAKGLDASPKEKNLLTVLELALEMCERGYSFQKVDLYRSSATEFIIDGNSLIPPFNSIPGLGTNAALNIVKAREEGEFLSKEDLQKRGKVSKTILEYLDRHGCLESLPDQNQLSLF
Summary of the method: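 Homogeneous recombinant B. subtilis pol IIIC was assayed in 96-well format on activated calf thymus DNA. Apparent Ki values were determined in a truncated assay lacking the competitor dGTP.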

SMILES	MIC [1] [µg/mL]	Tmax [2] [min]	IC50 [3] [µg/mL]	MIC [4] [µg/mL]	IC50 [5] [µg/mL]	MIC [6] [µg/mL]	MIC [7] [µg/mL]	MIC [8] [µg/mL]	MIC [9] [µg/mL]	concentration at 6 h [10] [µg/mL]	Cmax [11] [µg/mL]	MIC [12] [µg/mL]	MIC [13] [µg/mL]	MIC [14] [µg/mL]	Ki ([15]; read-out: Ki) [nM]	ED50 [7] [mg/kg]	Ki [15]
CCc1cc(Nc2cc(=O)n(CCCCN3CCN(c4cc5c(cc4F)c(=O)c(C(=O)O)cn5C4CC4)CC3)c(=O)[nH]2)ccc1C	0.625 (≈ 0.991 µM)	5	28.4 (≈ 45 µM)	2.5 (≈ 3.96 µM)	22.9 (≈ 36.3 µM)	> 40	0.41 (≈ 0.65 µM)	1.25 (≈ 1.98 µM)	0.625 (≈ 0.991 µM)	0.62	213						
CCc1cc(Nc2cc(=O)n(CCCCN3CCN(c4cc5c(cc4F)c(=O)c(C(=O)O)cn5CC)CC3)c(=O)[nH]2)ccc1C	0.625 (≈ 1.01 µM)			2.5 (≈ 4.04 µM)		> 40		0.625 (≈ 1.01 µM)	0.625 (≈ 1.01 µM)			1.25 (≈ 2.02 µM)	0.313 (≈ 0.506 µM)	1.25 (≈ 2.02 µM)			
CCc1cc(Nc2cc(=O)n(CCCCCN3CC4CCCN(c5cc6c(cc5F)c(=O)c(C(=O)O)cn6C5CC5)C4C3)c(=O)[nH]2)ccc1C (stereo not drawn)	> 80			> 80		> 80		> 80				1.25 (≈ 1.83 µM)	1.25 (≈ 1.83 µM)	2.5 (≈ 3.65 µM)	41		
CCc1cc(Nc2cc(=O)n(CCCCN3CCN(c4nc5c(cc4F)c(=O)c(C(=O)O)cn5CC)CC3)c(=O)[nH]2)ccc1C	1.25 (≈ 2.02 µM)			2.5 (≈ 4.03 µM)		> 40		1.25 (≈ 2.02 µM)	0.625 (≈ 1.01 µM)				0.313 (≈ 0.505 µM)				
CCc1cc(Nc2cc(=O)n(CCCCN3CCN(c4cc5c(cc4F)c(=O)c(C(=O)O)cn5-c4ccc(F)cc4F)CC3)c(=O)[nH]2)ccc1C	1.25 (≈ 1.78 µM)					> 40		1.25 (≈ 1.78 µM)	1.25 (≈ 1.78 µM)				0.313 (≈ 0.445 µM)			27	
Cc1ccc(Nc2cc(=O)n(CCCCN3CCN(c4cc5c(cc4F)c(=O)c(C(=O)O)cn5C4CC4)CC3)c(=O)[nH]2)cc1C	2.5 (≈ 4.05 µM)			5 (≈ 8.11 µM)		> 40		2.5 (≈ 4.05 µM)	1.25 (≈ 2.03 µM)			0.625 (≈ 1.01 µM)	0.313 (≈ 0.508 µM)	1.25 (≈ 2.03 µM)			
CCc1cc(Nc2cc(=O)n(CCCCN3CCN(c4cc5c(cc4F)c(=O)c(C(=O)O)cn5C4CC4)CC3C)c(=O)[nH]2)ccc1C (stereo not drawn)	1.25 (≈ 1.94 µM)			1.25 (≈ 1.94 µM)		40 (≈ 62 µM)		1.25 (≈ 1.94 µM)	0.626 (≈ 0.971 µM)				0.313 (≈ 0.485 µM)		26	20	
CCc1cc(Nc2cc(=O)n(CCCCN3CCN(c4c(F)cc5c(=O)c(C(=O)O)cn(CC)c5c4F)CC3)c(=O)[nH]2)ccc1C	1.25 (≈ 1.96 µM)					> 40		1.25 (≈ 1.96 µM)	0.625 (≈ 0.982 µM)				0.313 (≈ 0.492 µM)				
CCc1cc(Nc2cc(=O)n(CCCCN3CCN(c4cc5c(cc4F)c(=O)c(C(=O)O)cn5C4CC4)C[C@H]3C)c(=O)[nH]2)ccc1C	0.625 (≈ 0.969 µM)			2.5 (≈ 3.88 µM)				0.625 (≈ 0.969 µM)	0.625 (≈ 0.969 µM)				0.313 (≈ 0.485 µM)			20	
CCc1cc(Nc2cc(=O)n(CCCCO)c(=O)[nH]2)ccc1C	5 (≈ 15.8 µM)			5 (≈ 15.8 µM)		> 40		5 (≈ 15.8 µM)	5 (≈ 15.8 µM)			5 (≈ 15.8 µM)	1.25 (≈ 3.94 µM)	5 (≈ 15.8 µM)	66		
O=C(O)c1cn(C2CC2)c2cc(N3CCNCC3)c(F)cc2c1=O [CIPROFLOXACIN]			1.9 (≈ 5.73 µM)	20 (≈ 60.4 µM)		0.313 (≈ 0.945 µM)			80 (≈ 241 µM)					0.313 (≈ 0.945 µM)			Not Active
O=C(O)c1cn(C2CC2)c2cc(N3CCN(CCCCn4c(=O)cc(Nc5ccccc5)[nH]c4=O)CC3)c(F)cc2c1=O	10 (≈ 17 µM)			> 40		> 40		> 40	40 (≈ 68 µM)			2.5 (≈ 4.25 µM)	2.5 (≈ 4.25 µM)	2.5 (≈ 4.25 µM)	29000		
CCc1cc(Nc2cc(=O)n(CCCCCN3CC4CCCN(c5cc6c(cc5F)c(=O)c(C(=O)O)cn6CC)C4C3)c(=O)[nH]2)ccc1C (stereo not drawn)	10 (≈ 14.9 µM)			> 80		> 80		20 (≈ 29.7 µM)	5 (≈ 7.43 µM)			5 (≈ 7.43 µM)	2.5 (≈ 3.72 µM)	10 (≈ 14.9 µM)	37		
CCc1cc(Nc2cc(=O)n(CCCCCN3CCN(c4cc5c(cc4F)c(=O)c(C(=O)O)cn5C4CC4)CC3)c(=O)[nH]2)ccc1C	0.625 (≈ 0.969 µM)			2.5 (≈ 3.88 µM)		> 40		1.25 (≈ 1.94 µM)	1.25 (≈ 1.94 µM)			1.25 (≈ 1.94 µM)	0.313 (≈ 0.485 µM)	1.25 (≈ 1.94 µM)	19		
